PAX8 reporter: inhibitors of PAX8-driven TPO luciferase reporter, primary screen, RMG-I cells, single concentration | SteadyGlo, 24 h | inhibition, % at 12.6 µM | hit rate 1.2% among 360,000 | AID 652154, 2013;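 active means mean replicate inhibition at least 60% with every replicate also reaching 60%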;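 further: luciferase light reporting Pax8 driven TPO promoter activity; plate controls were median of neutral control wells for no effect and mitoxantrone controls for full effect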
FN deposition inh: inhibitors of fibronectin matrix deposition, primary screen, AH1F cells, Alexa488-fibronectin fluorescence, plate reader; AH1F fibroblasts, overnight; inhibition, % at 12.6 µM; hit rate 0.086% among 350,000; AID 743247, 2014;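 active means mean inhibition across replicates of 30% or more, regardless of how many single replicates reach that level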;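 further: positive control wells lacked labelled fibronectin entirely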
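Material: AH1F fibroblast monolayer depositing Alexa488-labelled fibronectin into matrix / Amount: 10000 AH1F cells per well / Signal: fluorescence 485/525 nm / Medium: DMEM, 2% serum / Compound: single dose, pinned / Incubation: 1 h cell adhesion before compound, then overnight fibronectin incubation / Reagent: Alexa488-FN, 24 nM final / Read-out: inhibition of fibronectin deposition signal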
RAD52 inh: RAD52 DNA annealing inhibitors, primary screen, biochemical, FRET, single point, set 2. recombinant RAD52 DNA annealing, FRET fluorescence. inhibition, % at 18.7 µM. hit rate 0.46% among 360,000. AID 651710, 2012;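 active means every replicate showing at least 50% inhibition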
Target sequence (P43351 whole entry, looked up): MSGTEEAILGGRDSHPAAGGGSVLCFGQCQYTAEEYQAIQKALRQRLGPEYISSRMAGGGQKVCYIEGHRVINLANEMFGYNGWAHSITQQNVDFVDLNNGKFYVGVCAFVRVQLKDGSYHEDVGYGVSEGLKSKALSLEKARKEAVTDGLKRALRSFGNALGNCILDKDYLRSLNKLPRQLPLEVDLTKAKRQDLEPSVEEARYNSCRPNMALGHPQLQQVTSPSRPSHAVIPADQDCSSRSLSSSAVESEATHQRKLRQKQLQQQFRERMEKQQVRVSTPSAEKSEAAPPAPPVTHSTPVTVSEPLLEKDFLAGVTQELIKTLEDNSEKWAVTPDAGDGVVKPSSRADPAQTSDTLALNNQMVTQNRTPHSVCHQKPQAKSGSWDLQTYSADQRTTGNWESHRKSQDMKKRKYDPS
RAD54 inh: inhibitors of human RAD54 branch migration, primary screen, biochemical, fluorescence, single point; DNA repair and recombination protein RAD54-like (Homo sapiens), Q92698; RAD54 Holliday junction branch migration, FAM/BHQ fluorescence; inhibition, % at 10.4 µM; hit rate 0.14% among 360,000; AID 602329, 2012;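 active means mean normalized replicate activity at least 40 and at least half of replicates scoring 40 or more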;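 further: 0% = median of neutral control wells and 100% = median of positive control wells; inhibitors cause a drop in the FAM fluorescence signal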
DNA binder FP: DNA-binding compounds via dye displacement, dose response, artefact control for RAD52 inhibitor project, biochemical, fluorescence polarization, cherry-pick; Salmon sperm DNA/acridine orange FP displacement; AC50, µM; hit rate 8% among 1,000; AID 652128, 2013; shares compounds with RAD52 inh;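 active means fitted half-maximal concentration for signal loss at or below twice the highest dose tested, in every separate run, actives reach about 64 µM in these data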
The depositor's hits bear a star; i = inactive; nt = no result shown. Hits are enriched below; roughly 1.3% of the tested compounds scored in any of these assays.

SMILES | PAX8 reporter | FN deposition inh | RAD52 inh | RAD54 inh | DNA binder FP
CC(=O)N(C)C[C@H]1Oc2ncc(C#Cc3ccncc3)cc2C(=O)N([C@H](C)CO)C[C@@H]1C | nt | -12 | -15 | -1 | nt
COc1cc(C(=O)N/N=C/c2ccccn2)cc(OC)c1OC | 19 | -10 | -24 | nt | nt
COc1ccc2c3c([nH]c2c1)C(C)N(CCC(=O)NN)CC3 (centres undefined) | 7 | -5 | 79* | 27 | i
O=C1Cc2ccccc2Sc2ccc(O)cc21 | 40 | -5 | -6 | nt | nt
CN(C)CCCNC(=S)N(CCN(C)C)Cc1cc2cc3c(cc2[nH]c1=O)OCCO3 | 19 | 0 | 84* | 29 | i
CCOc1cccc2sc(N(CCCN(C)C)C(=O)c3ccc(S(=O)(=O)N4CCc5ccccc5C4)cc3)nc12 | -29 | nt | 55* | 11 | i
CN(C)c1nc(N)c(C(=O)N=C(N)N)nc1Cl | 10 | 8 | 88* | 41 | i
OCCNc1c2ccccc2nc2ccccc12 | 4 | 14 | 79* | nt | 60µM*
COc1cc(NCCCCCCN)c2ncccc2c1OC | 19 | nt | 63* | nt | i
CCc1ccc(N(C(=O)c2csnn2)C(C(=O)NC(C)(C)CC)c2ccccn2)cc1 (centres undefined) | 27 | -14 | 12 | nt | nt
CCOC(=O)c1c(CNc2ccncc2)n(C)c2cc(Br)c(O)cc12 | -6 | -19 | 64* | nt | i
Nc1ccc2nc[nH]c2c1 | 8 | 13 | 85* | nt | i
CCCCCCCCCC[n+]1cccc2c3ccccc3ccc21 | 81* | -7 | 72* | nt | i
N#C[C@H]1[C@H](c2ccccc2-c2ccc(F)cc2)[C@H](CO)N1C(=O)Cc1ccccc1 | -34 | -7 | 4 | nt | nt
CCCN(C)C[C@@H]1OCCCC[C@@H](C)Oc2ccc(NC(=O)c3ccccc3)cc2C(=O)N([C@H](C)CO)C[C@@H]1C | 37 | 9 | 16 | 6 | nt
Cc1cc(N2CCC(N(C)C3CCCC3)CC2)nc2cc(O)ccc12 | 10 | -4 | 103* | 45 | i
C[C@H](CO)N1C[C@H](C)[C@H](CN(C)S(=O)(=O)c2ccc(F)cc2)Oc2ccc(NC(=O)Nc3ccc(F)cc3)cc2CC1=O | nt | nt | 11 | 0 | nt
COc1cc(-c2cc(NC=O)c3ncc(-c4ccccc4)n3c2)cc(OC)c1OC | 15 | -4 | -47 | -18 | nt
NCCCCCc1cn(CC(=O)NCCCCCCCCCCC(=O)N2CCNCC2)nn1 | -21 | 4 | 55* | -2 | i
NCC12CC3CC(C1)CC(c1ccc(Br)cc1)(C3)C2 | 17 | -1 | 57* | 9 | i
Cc1cccc(NC(=O)CCSc2ccccc2)c1C | -29 | 4 | -11 | 4 | nt
COc1cc2nc(Nc3ccc(C)c(Cl)c3)nc(N)c2cc1OC | 41 | 2 | 73* | -4 | i
CCOC(=O)C1=C(CC)Nc2ccccc2N=C1NC(=O)c1ccc(OC)c(S(=O)(=O)N2CCCCC2C)c1 (centres undefined) | 10 | -14 | -30 | nt | nt
COc1ccc(C(N)=S)c(OC)c1 | 12 | -14 | 74* | nt | i
CCN(Cc1ccccc1)S(=O)(=O)c1ccc(C(=O)N(CCCN(C)C)c2nc3cc(OC)ccc3s2)cc1 | 23 | -2 | 59* | nt | i
SMILES | PAX8 reporter | FN deposition inh | RAD52 inh | RAD54 inh | DNA binder FP
CN(C(=O)Cn1cnc([N+](=O)[O-])n1)C1CCCCC1 | 16 | 4 | 6 | -5 | nt
Cc1nc2ccccc2c2c1CC(C(C)(Cl)Br)O2 (centres undefined) | 16 | -8 | -19 | nt | nt
CCOc1ccc(NC(=O)CN2CCN(CC(=O)Nc3ccc(N(C)C)cc3)CC2)cc1 | -31 | -5 | -15 | -14 | nt
CCN1CCCC1CNC(=O)c1cc(N)ccc1OC (centres undefined) | 4 | -10 | 90* | 32 | i
C[C@H]1CN([C@@H](C)CO)C(=O)Cc2cc(NC(=O)Nc3ccccc3)ccc2O[C@H]1CN(C)Cc1ccc(Cl)c(Cl)c1 | 50 | nt | -6 | 3 | nt
COc1ccc2sc(N(CCCN(C)C)C(=O)c3ccc(S(=O)(=O)N4CCCc5ccccc54)cc3)nc2c1 | -4 | nt | 77* | 2 | i
COc1ccc(/C=N/NS(=O)(=O)c2ccccc2)cc1OC(=O)c1ccc(C)cc1 | nt | nt | nt | 0 | nt
COc1cc(OC)cc(C2=Cc3ccccc3C(CC(C)=O)N2c2ccc(C#CC3(N)CCCCC3)cc2)c1 (centres undefined) | 5 | -2 | 91* | nt | i
CC(C)(C)S(=O)N1Cc2cc(C(=O)NCCCN3CCOCC3)nc(-c3cccc(-c4cc5ccccc5o4)c3)c2[C@@H]1CCO (some centres undefined) | 16 | 17 | -4 | -9 | i
Cc1ccc(SCCc2cc[n+](CC(=O)c3ccccc3)cc2)cc1 | -35 | nt | 54* | nt | i
Oc1c(CN2CCOCC2)cc(CN2CCOCC2)c(O)c1O | -7 | -7 | 61* | 1 | i
CCN(CC)CCCNC(=O)c1ccc(C)c(NC(=O)C2=C(C)OCCS2)c1 | -10 | 6 | -4 | 13 | nt
Cc1nnc(SCC(=O)Nc2ccc(N3CCOCC3)cc2)n1Cc1ccccc1 | 5 | -3 | -1 | -7 | nt
CC(C)(O)C(=O)NNC(=S)NCc1ccco1 | -3 | nt | 14 | nt | nt
CCN(CC)CCNC(=O)c1cc(-c2ccco2)nc2ccccc12 | -10 | nt | 78* | nt | i
CC(C)(C)OC(=O)C[C@@H]1C/C=C\C[C@H](CC(=O)NCCO)C(=O)NC[C@@H](c2ccccc2)OC1=O | -4 | -4 | -8 | -4 | nt
NC(COCc1ccccc1)c1csc(Nc2ccc(C(=O)c3ccccc3)cc2)n1 (centres undefined) | 8 | -1 | 58* | 4 | i
Cc1ccc(-c2csc(NC(=O)C[n+]3cc(-c4ccccc4)n4c3CCC4)n2)cc1 | 23 | 3 | 50* | 11 | i
CC(=O)c1ccc(C(=O)N(CCN(C)C)c2nc3c(Cl)cccc3s2)cc1 | 4 | -2 | 29 | 28 | nt
CC(C)C#Cc1cnc2c(c1)C(=O)N([C@@H](C)CO)C[C@@H](C)[C@H](CN(C)Cc1ccccc1F)O2 | nt | nt | -1 | -8 | nt
CCOCCOC(=O)c1[nH]c2c(c1C)C(=O)CC(c1cccs1)C2 (centres undefined) | 60 | 1 | -10 | -5 | nt
COc1cc2nc(N(CCCN(C)C)C(=O)c3ccc(S(=O)(=O)N4CCc5ccccc54)cc3)sc2cc1OC | 3 | 0 | 70* | 15 | i
C[C@@H]1CN([C@@H](C)CO)C(=O)Cc2cc(NC(=O)Cc3cn(C)c4ccccc34)ccc2O[C@H]1CN(C)Cc1ccc(C(=O)Nc2ccccc2N)cc1 | nt | nt | 49 | 0 | nt
NC(c1ccccc1)c1csc(NC(=O)Nc2ccccc2Oc2ccccc2)n1 (centres undefined) | -5 | -3 | -29 | -7 | nt
CN1CCN(CCCNC(=O)c2cc3c(=O)n(C)c4ccccc4c3s2)CC1 | -16 | 8 | 62* | 63* | i
COc1cc2nc(Nc3ccc(C)c(C)c3)nc(N)c2cc1OC | -5 | -6 | 91* | 34 | i
COc1cc(NS(C)(=O)=O)ccc1Nc1c2ccccc2nc2ccccc12 | 71* | 3 | 55* | 56* | i
